Out of some 360,000 compounds screened, about 820 (0.23%) were called active.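 How the source made its calls: active means compounds that cut the enzyme signal by at least half of the control window in the single-dose screen; inactive means the rest.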 For the sample, actives were picked, then their nearest neighbours and some compounds at random.
Target: Low molecular weight phosphotyrosine protein phosphatase (Homo sapiens) (UniProt P24666)
Test: LMPTP phosphatase inhibitors, primary screen, biochemical, fluorescence intensity, uHTS (AID 651560);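 further: plate controls were DMSO wells with enzyme plus substrate for no effect and substrate without enzyme for full effect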
Conditions: recombinant LMPTP-A, OMFP fluorogenic substrate, at 20 µM, stronger effect = higher value
How it was run: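 Material: LMPTP-A; amount: 0.625 nM enzyme; doses: single 20 µM dose; times: reaction 50 min, room temperature, dark; technique: fluorescence intensity of OMFP turnover product; benchmarks: no-enzyme and uninhibited controls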

Chain of Low molecular weight phosphotyrosine protein phosphatase (Homo sapiens) (P24666 whole entry, looked up): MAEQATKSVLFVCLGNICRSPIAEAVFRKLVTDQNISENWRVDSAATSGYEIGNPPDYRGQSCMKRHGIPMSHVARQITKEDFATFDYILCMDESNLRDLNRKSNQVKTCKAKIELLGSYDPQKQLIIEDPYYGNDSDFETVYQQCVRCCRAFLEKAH

inhibition, inactive:
CCC(C)c1ccccc1NC(=O)CN(C)CC(=O)Nc1ccccc1SC (centres undefined) -7.1%, N#Cc1cc([N+](=O)[O-])ccc1Oc1cccc(/C=N/NC(=O)c2ccc(Cl)cc2)c1 0.464%, Fc1ccccc1OCCSc1nc2ccccc2o1 1.37%, O=C(CCc1nc2sc3c(c2c(=O)[nH]1)CCCC3)NCC(=O)Nc1ccccc1Br 9.36%, CC(Oc1ccc(F)cc1F)C(=O)/C=C/N(C)C (centres undefined) 0.234%, N#CCSc1nn(-c2ccc(F)cc2)c(=S)s1 -0.858%, CCCc1ccc(-c2c(C)sc(NC(=O)c3ccnn3C)c2C#N)cc1 1.55%, CCn1ccnc1CNC(=O)CC1C(=O)NCCN1CCCc1ccccc1 (centres undefined) -2.22%, O=C(CSc1ccc([N+](=O)[O-])cn1)Nc1ccc(N2CCOCC2)cc1 -0.239%, CC(=O)c1ccccc1NC(=O)CC1(CC(=O)O)CCCCC1 -1.06%, CCN([C@H](CO)C(C)C)S(=O)(=O)c1ccccc1Br -1.46%, Cc1ccc(O/C=C2\OC(=O)c3ccccc32)cc1 -1.45%, O=C(Nc1ccc(C2CC2(Cl)Cl)cc1)c1cccc([N+](=O)[O-])c1 (centres undefined) 2.23%, C=CCOc1cccc(C2C(C(=O)c3ccc(C)o3)=C(O)C(=O)N2c2nnc(C)s2)c1 (centres undefined) 0.72%, Cc1ccc(C(=O)N/C(=C\c2ccco2)C(=O)N2CCSCC2)cc1C -0.858%, Cc1ccc(Cc2c(-c3ccc(Cl)cc3)nc3c4ccccc4ccn23)cc1 6.26%, CCOCCCNS(=O)(=O)Cc1ccccc1 -0.147%, COc1ccccc1OCCNC(=O)C(CCSC)NC(=O)COc1ccccc1 (centres undefined) -1.42%, COc1cc(OC)cc(/C(N)=N/O)c1 0.166%, CN(C)c1cccc(C(=O)N2CCC(n3nccc3NC(=O)C3CCOC3)CC2)c1 (centres undefined) -1.94%, CC1(C(=O)NCc2ccccc2)CN(S(C)(=O)=O)CC(=O)N1CC(F)(F)F (centres undefined) -0.703%, Cn1c(=O)[nH]c(=O)c2c1nc(NCCCn1ccnc1)n2Cc1cccc(Br)c1 -1.82%, CN(C)C(=O)Cn1c(=O)n(S(=O)(=O)c2ccccc2)c2ccccc21 -0.0726%, C=CCn1c(=O)c(C(=O)NCc2ccc3c(c2)OCO3)c(O)c2ccccc21 2.01%, CC(OC(=O)c1c(F)cccc1F)C(=O)NCCC1=CCCCC1 (centres undefined) 0.59%, CCCn1c(N)c(N(CCOC)C(=O)C2CCCC2)c(=O)[nH]c1=O -0.34%, COc1ccccc1N(CC(=O)NC1CCCC1)C(=O)C1(C)CC(=O)N=C2C=CC(C)=CN21 (centres undefined) -0.3%, CCCNC(=O)NC(=O)COC(=O)CC(NC(N)=O)c1ccc(Cl)cc1 (centres undefined) -1.19%, CCN1CCN(C(=O)c2cc3cc4ccc(OC)cc4nc3s2)CC1 0.833%, COc1cc(OC)cc(C(=O)NNC(=O)Cc2cccs2)c1 1.69%, COC(=O)c1sc(C(F)(F)F)c(-c2ccccc2)c1S(=O)(=O)N(C)C -0.149%, CC(C)(Oc1ccc(Cl)cc1)C(=O)OCC(=O)NCCc1ccc(S(N)(=O)=O)cc1 -0.949%, CCOC(=O)Cn1c2c(c(-c3ccccc3OC)cc1=O)CCCC2 2.39%, Cc1cc(-c2nc(C)c(-c3nnc(SCC(=O)Nc4ccccc4)n3C)s2)no1 -0.511%, O=c1cc(CO)oc(C(Nc2cccc([N+](=O)[O-])c2)c2ccccn2)c1O (centres undefined) -1.69%, C[C@H](NC(=O)NCCc1ccccc1)C(=O)O 0.573%, COc1ccc(N(C)S(=O)(=O)c2cccc3nsnc23)cc1 -1.17%, CCCN1C(=O)C(NS(=O)(=O)c2ccc(N)cc2)(C(F)(F)F)C(C(=O)OC)=C1C (centres undefined) -1.38%, CCOC(=O)C1CCN(C(=O)c2ccc3c(=O)n4nc(Nc5ccccc5CC)sc4nc3c2)CC1 1.95%, Cc1sc2ncnc(SCC(=O)Nc3ccc(CN4CCCC4)cc3)c2c1C 23.7%, Cc1cccc(OCC(O)CN2CCN(CCN3C(=O)c4cccc5cccc(c45)C3=O)CC2)c1C (centres undefined) 8.73%, C#CCN(N(C)c1ncc(C(F)(F)F)cc1Cl)S(=O)(=O)c1ccc2ccccc2c1 5.44%, Brc1cnc2ccccc2c1N1CCCCC1 4.39%, OCCC#Cc1ccc(CN2CCN(Cc3ccsc3)C(CCO)C2)cc1 (centres undefined) 1.89%, CCS(=O)(=O)N1Cc2ccccc2CC1C(=O)Nc1ccc(OC)cc1OC (centres undefined) -0.419%, O=C(Nc1cc2c3c(c1)C1CCCC1CN3CC1CCCC21)c1ccc([N+](=O)[O-])cc1 (centres undefined) 2.81%, CCCc1c(C)nc2scc(-c3ccc(Cl)cc3)n2c1=O -0.6%, C[C@]12CC[C@H](O)CC1=CCC1C2CC[C@@]2(C)C1CC[C@@H]2NC(=O)CCC(=O)O (some centres undefined) -0.874%, N#Cc1ccc(OCC(=O)NC(=O)NC2CCS(=O)(=O)C2)cc1 (centres undefined) -1.41%, O=C1NC(O)CCN1C1CC(O)C(CO)O1 (centres undefined) -0.47%, CCOC(=O)N1CCN(Cc2nc3ccc([N+](=O)[O-])cc3c(=O)n2-c2cccc(OC)c2)CC1 -0.855%, COc1cccc(CNc2nc(NCc3cccs3)nc3ccsc23)c1 27%, Nc1nc(C23CC4CC(CC(C4)C2)C3)cs1 -0.25%, O=C(c1ccccc1)c1ccc2nc(N3CCCCC3)c3nncn3c2c1 2.58%, COc1cccc(C(O)c2nc(-c3ccc(C)c(C)c3)cs2)c1 (centres undefined) 3.13%, O=C(O)COCC(=O)NCc1csc2ccc(Cl)cc12 -1.97%, Cc1cccc(NC(=S)N(CCN(C)C)C(C)c2ccco2)c1 (centres undefined) -1.32%, CCCCNC(=O)Cn1nc(C)c(S(=O)(=O)N2CCOCC2)c1C -0.848%, O=c1cc(N2CCCCC2)c(-c2ccccc2)nn1Cc1cccc(F)c1 -0.671%, CCOc1ccc(OCC)c(NC(=O)CSc2nnc(Cn3cnc4ccccc43)n2C)c1 -0.816%, O=C(CC(=O)N/N=C\c1cccc(Cl)c1Cl)NCc1ccccc1 -1.17%, Cc1nc(CC(=O)NNS(=O)(=O)c2ccc(F)c(Cl)c2)cs1 -1.65%, CN1CCN(Cc2c(C(=O)N3CCc4ccccc4C3)nc3ccc(Cl)cn23)CC1 -1.43%, Cc1cc2c(cc1C)N(C(=O)CN1C(=O)c3ccccc3C1=O)C(C)(C)c1ssc(=S)c1-2 2.43%, CCN(c1ccc2c(c1)OCO2)S(=O)(=O)c1cc(Br)cc2c1N(C(=O)C1CC1)CC2 3.91%, O=C(CCCOc1ccccc1)NNC(=O)c1ccc(Cl)cc1 -0.0475%, O=C(CO/N=C/c1ccccc1O)NNC(=O)c1ccccc1Cl -0.137%, COc1cc([N+](=O)[O-])ccc1NC(=S)N1CCN(c2ccccn2)CC1 0.0311%, Cc1csc(=O)n1CC(=O)Nc1ccc(S(C)(=O)=O)cc1 0.0764%, CS(=O)(=O)N1CCCCC1c1cc(C(=O)NCc2ccccc2)no1 (centres undefined) -1.43%, CCOc1cccc(OCCCOc2cccc3cccnc23)c1 3.69%, CN(CCC1CCOCC1)C(=O)CC1C(=O)NCCN1Cc1cccc(F)c1 (centres undefined) -1.38%, Cc1ccc(S(=O)(=O)N2[C@@H](c3ccc(Br)cc3)C(C(=O)O)=C[C@H]2CC2CCCC2)cc1 0.284%, Cc1ccc(N2C(=O)C3C4C=CC(CC4)C3C2=O)cc1Br (centres undefined) -1.41%, CCC(C)N(C(=O)COC(=O)c1nc(Cl)ccc1Cl)C1CCS(=O)(=O)C1 (centres undefined) -0.848%, COc1cnc(SCc2ccc(Cl)c(Cl)c2)nc1Cl 3.06%, C=CCn1c(=O)n(C)c2c(=O)n(C)c(=O)n(C)c21 0.217%

inhibition, active:
CCOCCCNc1nc(-c2ccccc2)nc2ccccc12 57.8%, Cc1c(CCC(=O)O)c(=O)oc2c(C)c(OCc3ccccc3Cl)ccc12 86.6%, C=CC1=C(C(=O)O)N2C(=O)[C@@H](NC(=O)/C(=N/OCC(=O)O)c3csc(N)n3)[C@H]2SC1 77.9%, Nc1ccc2nc3c(=O)[nH]c(=S)[nH]c3nc2c1 85%, O=C(NCc1ccc2c(c1)OCO2)c1c(O)nc2sccn2c1=O 53.5%, Cn1ccc(=Nc2ccc(NC(=O)c3ccc(N=c4ccn(C)c5ccc([N+](=O)[O-])cc45)cc3)cc2)cc1 78%, O=c1c2cc(-c3ccccc3)sc2nc2n1N=C(c1cccs1)CS2 61.5%, O=c1ccc2c(-c3ccccc3S(=O)(=O)O)c3ccc(O)c(O)c3oc-2c1O 58.1%, COc1ccc2c(c1)c(=Cc1ccc(N(C)C)cc1)c1cc(-c3ccccc3)[n+](C)n12 96.2%, Cc1ccc(C(=O)O)cc1-c1ccc(/C=C2\SC(=O)N(CC(=O)Nc3ccc4c(c3)OCO4)C2=O)o1 61.2%, CN(C(=O)COC(=O)c1cc(-c2ccco2)nc2ccccc12)C1CCS(=O)(=O)C1 (centres undefined) 66.6%, Cc1cc(N2C(=O)C(O)=C(C(=O)c3ccc(C)o3)C2c2ccc(OCc3ccccc3)cc2)no1 (centres undefined) 52.5%
